Measured values published in ChEMBL document CHEMBL4376859, “Prodrugs for nitroreductase-based cancer therapy-3: Antitumor activity of the novel dinitroaniline prodrugs/Ssap-NtrB enzyme suicide gene system: Synthesis, in vitro and in silico evaluation in prostate cancer” (Eur J Med Chem, 2020).
Active and inactive are the calls of the source. The calls are words filed in the database; no cut-off is given here.

How the values were obtained:
Putative nitroreductase [1] = target: T1, Putative nitroreductase (Staphylococcus saprophyticus subsp. saprophyticus (strain ATCC 15305 / DSM20229 / NCIMB 8711 / NCTC 7292 / S-41), UniProt Q4A0P1); assay: Substrate activity at Staphylococcus saprophyticus nitroreductase expressed in Escherichia coli BL21 (DE3) assessed as retention time by HPLC analysis; type: ADME
T1 sequence (Q4A0P1 whole entry): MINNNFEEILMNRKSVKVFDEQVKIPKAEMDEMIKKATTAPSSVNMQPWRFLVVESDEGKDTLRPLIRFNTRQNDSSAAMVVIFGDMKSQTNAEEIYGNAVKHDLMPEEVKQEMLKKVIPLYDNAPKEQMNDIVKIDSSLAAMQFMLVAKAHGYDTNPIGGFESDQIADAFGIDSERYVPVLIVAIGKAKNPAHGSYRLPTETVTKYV

Putative nitroreductase [2] = target: T1, Putative nitroreductase; assay: Substrate activity at Staphylococcus saprophyticus nitroreductase NtrB assessed as Kcat/Km using NADH as cofactor in Tris-Cl buffer at pH 7.5 by HPLC analysis relative to CB1954/NfsB; type: ADME
PC-3 [3] = assay: Cytotoxicity against human PC3 cells […] Staphylococcus saprophyticus nitroreductase NtrB assessed as cell viability at 150 uM in presence of NADH as cofactor after 48 hrs by SRB assay relative to control; type: functional; settings: PC-3, 48 h, read-out: Activity
In short: (§1)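 Compounds were reduced outside the cells by purified His-tag (Ni column) Ssap-NtrB. The reaction mix held 600 µM NADH and compound (150, 39, 9 µM, or 180, 18, 1.8 nM) and was applied to PC-3 cells. Controls were compound alone in 25 mM Tris/HCl pH 7.5, and enzyme alone at 31 µg/mL. After 48 h, SRB absorbance was read at 492 nm and converted to % viability.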

PC-3 [4] = assay: Cytotoxicity against human PC3 cells […] Staphylococcus saprophyticus nitroreductase NtrB assessed as reduction in cell viability in presence of NADH as cofactor after 48 hrs by SRB assay; type: functional, cell-based; settings: PC-3, 48 h; in short: as §1
Hep 3B2 [5] = assay: Cytotoxicity against human Hep3B cells assessed as cell viability at 9 to 150 uM after 24 hrs by MTT assay relative to control; type: functional
In short: (§2)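 Hep3B hepatoma, PC-3 prostate cancer and HUVEC (healthy control) cells were exposed to nitro compounds at 150, 75, 38, 19 and 9 µM for 24 h and 48 h. Viability was read by MTT assay, and IC50 values were derived from the growth inhibition curves.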

Hep 3B2 [6] = assay: Cytotoxicity against human Hep3B cells assessed as cell viability at 9 to 150 uM after 48 hrs by MTT assay relative to control; type: functional; in short: as §2
PC-3 [7] = assay: Cytotoxicity against human PC3 cells assessed as cell viability at 9 to 150 uM after 24 hrs by MTT assay relative to control; type: functional; in short: as §2
PC-3 [8] = assay: Cytotoxicity against human PC3 cells assessed as cell viability at 9 to 150 uM after 48 hrs by MTT assay relative to control; type: functional; in short: as §2
[9] = Cytotoxicity against human HUVEC cells assessed as cell viability at 9 to 150 uM after 24 hrs by MTT assay relative to control; type: cell-based; settings: read-out: Activity; in short: as §2
[10] = Cytotoxicity against human HUVEC cells assessed as cell viability at 9 to 150 uM after 48 hrs by MTT assay relative to control; type: cell-based; settings: read-out: Activity; in short: as §2
PC-3 [11] = assay: Cytotoxicity against human PC3 cells assessed as reduction in cell viability after 48 hrs by SRB assay; type: functional, cell-based; in short: as §1
Putative nitroreductase [12] = target: T1, Putative nitroreductase; assay: Substrate activity at Staphylococcus saprophyticus nitroreductase NtrB assessed as enzyme specific activity using NADH as cofactor in Tris-Cl buffer at pH 7.5 by HPLC analysis; type: ADME
Hep 3B2 [13] = assay: Cytotoxicity against human Hep3B cells assessed as cell viability after 48 hrs by MTT assay; type: functional, cell-based; in short: as §2
Hep 3B2 [14] = assay: Cytotoxicity against human Hep3B cells assessed as cell viability after 24 hrs by MTT assay; type: functional, cell-based; in short: as §2

SMILES: O=[N+]([O-])c1ccc(N2CCOCC2)c([N+](=O)[O-])c1
- Retention_time (Putative nitroreductase [1]): 19.38 min
- fold change (FC) (Putative nitroreductase [2]): 1.25
- viability at 150 µM (PC-3 [3]): 50%
- IC50 (PC-3 [4]): > 150 µM
- Activity (Hep 3B2 [5]): >80%
- Activity (Hep 3B2 [6]): 51 - 80%
- Activity (PC-3 [7]): >80%
- Activity (PC-3 [8]): >80%
- viability at 24 h, up to 150 µM [9]: > 80%
- viability at 48 h, up to 150 µM [10]: > 80%
- Activity (PC-3 [11]): inactive

SMILES: O=C(CC(F)(F)F)Nc1cc(N2CCOCC2)c([N+](=O)[O-])cc1[N+](=O)[O-]
- Retention_time (Putative nitroreductase [1]): 21.8 min
- fold change (FC) (Putative nitroreductase [2]): 4.73
- Activity (Putative nitroreductase [12]): 0.99 U/mg
- Activity (Hep 3B2 [5]): 51 - 80%
- Activity (Hep 3B2 [6]): 51 - 80%
- viability at 24 h, up to 150 µM [9]: > 80%
- viability at 48 h, up to 150 µM [10]: 51 to 80%

SMILES: O=[N+]([O-])c1ccc(Nc2cc(F)cc(F)c2)c([N+](=O)[O-])c1
- IC50 (Hep 3B2 [13]): 89.4 µM
- Retention_time (Putative nitroreductase [1]): 17.74 min
- Activity (Hep 3B2 [5]): >80%
- Activity (PC-3 [7]): >80%
- Activity (PC-3 [8]): >80%
- viability at 24 h, up to 150 µM [9]: 51 to 80%
- viability at 48 h, up to 150 µM [10]: 51 to 80%
- Activity (PC-3 [11]): inactive

SMILES: Nc1ccccc1Nc1ccc([N+](=O)[O-])cc1[N+](=O)[O-]
- Retention_time (Putative nitroreductase [1]): 16.85 min
- fold change (FC) (Putative nitroreductase [2]): 0.41
- IC50 (PC-3 [4]): 15 µM
- Activity (Hep 3B2 [5]): >80%
- Activity (Hep 3B2 [6]): >80%
- Activity (PC-3 [7]): >80%
- Activity (PC-3 [8]): >80%
- viability at 24 h, up to 150 µM [9]: > 80%
- viability at 48 h, up to 150 µM [10]: > 80%
- Activity (PC-3 [11]): inactive

SMILES: CC(C)CC(=O)Nc1cc(N2CCOCC2)c([N+](=O)[O-])cc1[N+](=O)[O-]
- IC50 (Hep 3B2 [14]): 150 µM
- Retention_time (Putative nitroreductase [1]): 24.16 min
- Activity (Hep 3B2 [6]): 51 - 80%
- viability at 24 h, up to 150 µM [9]: 51 to 80%
- viability at 48 h, up to 150 µM [10]: 51 to 80%

SMILES: CCC(=O)Oc1cc(N2CCOCC2)c([N+](=O)[O-])cc1[N+](=O)[O-]
- Activity (Hep 3B2 [5]): >80%
- Activity (Hep 3B2 [6]): >80%
- viability at 24 h, up to 150 µM [9]: 51 to 80%
- viability at 48 h, up to 150 µM [10]: 51 to 80%

SMILES: CC(C)CC(=O)Oc1cc(N2CCOCC2)c([N+](=O)[O-])cc1[N+](=O)[O-]
- Retention_time (Putative nitroreductase [1]): 24.6 min
- Activity (Hep 3B2 [5]): >80%
- Activity (Hep 3B2 [6]): >80%
- viability at 24 h, up to 150 µM [9]: 51 to 80%
- viability at 48 h, up to 150 µM [10]: 51 to 80%

SMILES: O=[N+]([O-])c1ccc(N2CCCC(O)C2)c([N+](=O)[O-])c1 (configuration not stated)
- Retention_time (Putative nitroreductase [1]): 14.9 min
- viability at 150 µM (PC-3 [3]): 50%
- IC50 (PC-3 [4]): 150 µM
- Activity (Hep 3B2 [5]): >80%
- Activity (Hep 3B2 [6]): >80%
- viability at 24 h, up to 150 µM [9]: > 80%
- viability at 48 h, up to 150 µM [10]: > 80%
- Activity (PC-3 [11]): inactive

SMILES: CCNc1ccc([N+](=O)[O-])cc1[N+](=O)[O-]
- Retention_time (Putative nitroreductase [1]): 16.92 min
- IC50 (PC-3 [4]): 6.43 µM
- Activity (Hep 3B2 [5]): 51 - 80%
- Activity (Hep 3B2 [6]): 51 - 80%
- Activity (PC-3 [7]): >80%
- Activity (PC-3 [8]): >80%
- viability at 24 h, up to 150 µM [9]: > 80%
- viability at 48 h, up to 150 µM [10]: > 80%
- Activity (PC-3 [11]): inactive
